23 compounds from ChEMBL document CHEMBL4311951, “Potent and Preferential Degradation of CDK6 via Proteolysis Targeting Chimera Degraders” (J Med Chem, 2019) can be followed below.

Structures are written as SMILES. Active and inactive are the calls of the source. The calls are words filed in the database; no cut-off is given here.

The species entered for experiment [1] is Homo sapiens. Description: Induction of cIAP-mediated CDK4 degradation in human U251 cells at 1 uM after 24 hrs by immunoblot analysis. The experiment is classed as cell-based. For orientation: Immunoblotting shows a protein as a band on a membrane.
Experiment [2] deals with Daoy. Description: Induction of cIAP-mediated CDK6 degradation in human DAOY cells at 1 uM after 24 hrs by immunoblot analysis. The class given is cell-based. In a few lines: (§1)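 Medulloblastoma DAOY cells treated 24 h with PROTACs at 1 μM; CDK6 levels then assessed by immunoblot. Palbociclib at 500 nM and 1 μM as positive control.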
The species entered for experiment [3] is Homo sapiens. The experiment is described as follows: Induction of cIAP-mediated CDK6 degradation in human U251 cells at 1 uM after 24 hrs by immunoblot analysis. The class given is cell-based.
The target in experiment [4] is von Hippel-Lindau disease tumor suppressor/Cyclin-dependent kinase 4 (Homo sapiens) (UniProt P11802+P40337). The experiment is described as follows: Induction of VHL-mediated CDK4 degradation in human U251 cells at 1 uM after 24 hrs by immunoblot analysis. The experiment is classed as cell-based.
Chain of von Hippel-Lindau disease tumor suppressor/Cyclin-dependent kinase 4 (Homo sapiens) (P11802 2-303 limits assumed): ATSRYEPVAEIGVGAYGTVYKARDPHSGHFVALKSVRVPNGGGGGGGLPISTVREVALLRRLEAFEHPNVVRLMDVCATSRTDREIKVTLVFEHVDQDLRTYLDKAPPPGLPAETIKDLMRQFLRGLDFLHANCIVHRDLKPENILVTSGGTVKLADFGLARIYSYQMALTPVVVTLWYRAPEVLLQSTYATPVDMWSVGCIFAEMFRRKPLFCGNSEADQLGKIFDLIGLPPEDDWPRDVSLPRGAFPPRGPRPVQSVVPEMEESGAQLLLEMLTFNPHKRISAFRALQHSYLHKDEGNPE
Chain of von Hippel-Lindau disease tumor suppressor/Cyclin-dependent kinase 4 (Homo sapiens) (P40337 whole entry partner): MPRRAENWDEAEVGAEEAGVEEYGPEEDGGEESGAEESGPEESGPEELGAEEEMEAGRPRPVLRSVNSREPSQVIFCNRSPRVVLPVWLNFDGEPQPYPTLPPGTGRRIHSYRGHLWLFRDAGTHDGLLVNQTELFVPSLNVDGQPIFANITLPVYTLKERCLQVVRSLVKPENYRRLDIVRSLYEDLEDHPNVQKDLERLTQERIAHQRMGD
In experiment [5] the target is T1, von Hippel-Lindau disease tumor suppressor/Cyclin-dependent kinase 6 (Homo sapiens) (UniProt Q00534+P40337). Description: Induction of VHL-mediated CDK6 degradation in human U251 cells at 1 uM after 24 hrs by immunoblot analysis. The class given is cell-based.
T1 sequence (P40337 whole entry, looked up): as the sequence (P40337 whole entry partner) above
T1 sequence (Q00534 whole entry, looked up): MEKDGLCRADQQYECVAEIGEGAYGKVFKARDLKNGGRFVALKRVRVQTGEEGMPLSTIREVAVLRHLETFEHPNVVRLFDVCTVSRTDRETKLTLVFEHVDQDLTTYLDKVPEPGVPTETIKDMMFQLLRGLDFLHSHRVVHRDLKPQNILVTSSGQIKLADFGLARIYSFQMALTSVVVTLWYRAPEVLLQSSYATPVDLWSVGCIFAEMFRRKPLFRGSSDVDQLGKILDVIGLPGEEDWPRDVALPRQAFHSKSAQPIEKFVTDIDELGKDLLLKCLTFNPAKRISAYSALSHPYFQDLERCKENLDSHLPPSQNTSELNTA
Experiment [6] deals with T1, von Hippel-Lindau disease tumor suppressor/Cyclin-dependent kinase 6 (Homo sapiens). The experiment is described as follows: Induction of VHL-mediated CDK6 degradation in human DAOY cells at 1 uM after 24 hrs by immunoblot analysis. The experiment is classed as cell-based. In a few lines:
as §1

Experiment [7] addresses Protein cereblon/Cyclin-dependent kinase 6 (Homo sapiens, UniProt Q00534+Q96SW2). The experiment is described as follows: Induction of CRBN-mediated CDK6 degradation in human U251 cells after 24 hrs by immunoblot analysis. The experiment is classed as cell-based.
The test system of experiment [8] is E3 ubiquitin-protein ligase Mdm2/Cyclin-dependent kinase 4 (Homo sapiens). The experiment is described as follows: Induction of MDM2-mediated CDK4 degradation in human U251 cells at 1 uM after 24 hrs by immunoblot analysis.
Experiment [9] addresses T2, E3 ubiquitin-protein ligase Mdm2/CDK6 (Homo sapiens) (UniProt Q00987+Q00534). Description: Induction of MDM2-mediated CDK6 degradation in human U251 cells at 1 uM after 24 hrs by immunoblot analysis. The experiment is classed as cell-based.
For experiment [10], the target named is T2, E3 ubiquitin-protein ligase Mdm2/CDK6 (Homo sapiens). Description: Induction of MDM2-mediated CDK6 degradation in human DAOY cells at 1 uM after 24 hrs by immunoblot analysis. The experiment is classed as cell-based. In a few lines: as §1
The target of experiment [11] is Protein cereblon/Cyclin-dependent kinase 4 (Homo sapiens, UniProt P11802+Q96SW2). The experiment is described as follows: Induction of CRBN-mediated CDK4 degradation in human U251 cells after 24 hrs by immunoblot analysis. The class given is cell-based.
Chain of Protein cereblon/Cyclin-dependent kinase 4 (P11802 whole entry): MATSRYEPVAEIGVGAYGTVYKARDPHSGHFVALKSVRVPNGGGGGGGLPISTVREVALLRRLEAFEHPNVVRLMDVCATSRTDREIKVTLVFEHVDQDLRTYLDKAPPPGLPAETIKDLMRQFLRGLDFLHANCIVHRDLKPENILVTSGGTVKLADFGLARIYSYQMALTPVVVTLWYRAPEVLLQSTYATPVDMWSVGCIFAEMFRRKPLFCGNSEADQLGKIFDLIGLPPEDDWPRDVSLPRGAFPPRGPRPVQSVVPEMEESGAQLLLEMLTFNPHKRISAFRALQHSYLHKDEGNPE
Chain of Protein cereblon/Cyclin-dependent kinase 4 (Q96SW2 whole entry): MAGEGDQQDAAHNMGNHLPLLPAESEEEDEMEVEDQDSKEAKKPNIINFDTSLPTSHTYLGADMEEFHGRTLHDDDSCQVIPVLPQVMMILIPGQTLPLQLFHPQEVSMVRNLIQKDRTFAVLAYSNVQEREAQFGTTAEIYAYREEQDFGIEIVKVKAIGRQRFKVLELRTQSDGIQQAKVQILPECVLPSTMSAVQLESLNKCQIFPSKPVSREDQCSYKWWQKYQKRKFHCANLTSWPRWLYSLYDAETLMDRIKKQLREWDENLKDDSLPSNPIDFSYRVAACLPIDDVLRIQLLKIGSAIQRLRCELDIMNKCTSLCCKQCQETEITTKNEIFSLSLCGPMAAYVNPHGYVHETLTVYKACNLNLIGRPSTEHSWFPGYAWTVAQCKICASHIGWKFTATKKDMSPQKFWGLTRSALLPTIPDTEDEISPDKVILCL

T2 sequence (Q00534 whole entry, looked up): as the sequence (Q00534 whole entry, looked up) above
T2 sequence (Q00987 whole entry, looked up): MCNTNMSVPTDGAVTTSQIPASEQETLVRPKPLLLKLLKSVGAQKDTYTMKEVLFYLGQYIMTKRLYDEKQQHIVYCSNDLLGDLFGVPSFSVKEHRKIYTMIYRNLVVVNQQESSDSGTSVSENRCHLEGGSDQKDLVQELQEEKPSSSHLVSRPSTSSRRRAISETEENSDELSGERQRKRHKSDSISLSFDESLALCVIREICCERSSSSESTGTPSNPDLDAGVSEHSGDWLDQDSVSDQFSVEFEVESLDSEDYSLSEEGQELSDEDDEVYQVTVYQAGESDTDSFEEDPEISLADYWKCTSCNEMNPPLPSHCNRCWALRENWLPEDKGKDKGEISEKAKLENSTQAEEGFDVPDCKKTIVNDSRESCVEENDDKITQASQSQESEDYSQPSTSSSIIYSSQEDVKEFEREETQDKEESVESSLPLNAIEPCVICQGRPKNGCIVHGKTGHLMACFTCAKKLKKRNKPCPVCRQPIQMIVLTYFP

As for `CC(=O)c1c(C)c2cnc(Nc3ccc(N4CCN(Cc5cn(CCOCCNC(=O)[C@H](CC(C)C)NC(=O)[C@@H](O)[C@H](N)Cc6ccccc6)nn5)CC4)cn3)nc2n(C2CCCC2)c1=O`, the outcome in [1], in experiment [2] and in [3] was inactive.
Regarding `CC(=O)c1c(C)c2cnc(Nc3ccc(N4CCN(Cc5cn(CCOCCOCCOCCNC(=O)CCC(=O)N[C@H](C(=O)N6C[C@H](O)C[C@H]6C(=O)NCc6ccc(-c7scnc7C)cc6)C(C)(C)C)nn5)CC4)cn3)nc2n(C2CCCC2)c1=O`, the result in experiment [4], in [5] and in experiment [6] was inactive.
On to `CN(C)C(=O)c1cc2cnc(Nc3ccc(N4CCN(Cc5cn(CCOCCOCCNc6cccc7c6C(=O)N(C6CCC(=O)NC6=O)C7=O)nn5)CC4)cn3)nc2n1C1CCCC1` (centres undefined), for which, in experiment [7], the result was inactive.
Take `COc1ccc(C2=N[C@H](c3ccc(Cl)cc3)[C@H](c3ccc(Cl)cc3)N2C(=O)N2CCN(CC(=O)NCCOCCn3cc(CN4CCN(c5ccc(Nc6ncc7c(C)c(C(C)=O)c(=O)n(C8CCCC8)c7n6)nc5)CC4)nn3)C(=O)C2)c(OC(C)C)c1`: the result in [8], in experiment [9] and in experiment [10] was inactive.
As usually defined, the DC50 is the midpoint of the concentration-degradation curve. As for `CC(=O)c1c(C)c2cnc(Nc3ccc(N4CCN(Cc5cn(CCCCCCNc6cccc7c6C(=O)N(C6CCC(=O)NC6=O)C7=O)nn5)CC4)cn3)nc2n(C2CCCC2)c1=O` (centres undefined), the 50% degradation concentration (DC50) was 10.6 nM in experiment [7] and above 100 nM in [11].
Take `CC(=O)c1c(C)c2cnc(Nc3ccc(N4CCN(CC(=O)NCCOCCOCCNc5cccc6c5C(=O)N(C5CCC(=O)NC5=O)C6=O)CC4)cn3)nc2n(C2CCCC2)c1=O` (centres undefined): the DC50 was 24.2 nM in experiment [7] and above 100 nM in experiment [11].
On to `CN(C)C(=O)c1cc2cnc(Nc3ccc(N4CCN(Cc5cn(CCOCCOCCOCCNc6cccc7c6C(=O)N(C6CCC(=O)NC6=O)C7=O)nn5)CC4)cn3)nc2n1C1CCCC1` (centres undefined), for which, in experiment [7], the outcome was inactive.
For `CC(=O)c1c(C)c2cnc(Nc3ccc(N4CCN(Cc5cn(CCCCCCc6cccc7c6C(=O)N(C6CCC(=O)NC6=O)C7=O)nn5)CC4)cn3)nc2n(C2CCCC2)c1=O` (centres undefined), the figures for the DC50 in experiment [7] and in [11] were 1.7 nM and above 50 nM, respectively.
As for `CC(=O)c1c(C)c2cnc(Nc3ccc(N4CCN(Cc5cn(CCOCCOCCOCCOCCNC(=O)[C@H](CC(C)C)NC(=O)[C@@H](O)[C@H](N)Cc6ccccc6)nn5)CC4)cn3)nc2n(C2CCCC2)c1=O`, the outcome in [1], in [2] and in experiment [3] was inactive.
As to `CC(=O)c1c(C)c2cnc(Nc3ccc(N4CCN(Cc5cn(CCOCCOCCOCCOCCNC(=O)CCC(=O)N[C@H](C(=O)N6C[C@H](O)C[C@H]6C(=O)NCc6ccc(-c7scnc7C)cc6)C(C)(C)C)nn5)CC4)cn3)nc2n(C2CCCC2)c1=O`, the result in experiment [4], in [5] and in experiment [6] was inactive.
With `CC(=O)c1c(C)c2cnc(Nc3ccc(N4CCN(Cc5cn(CCOCCNC(=O)CCC(=O)N[C@H](C(=O)N6C[C@H](O)C[C@H]6C(=O)NCc6ccc(-c7scnc7C)cc6)C(C)(C)C)nn5)CC4)cn3)nc2n(C2CCCC2)c1=O`, the outcome in experiment [4], in experiment [5] and in experiment [6] was inactive.
In the case of `CC(=O)c1c(C)c2cnc(Nc3ccc(N4CCN(Cc5cn(CCOCCOCCOCCNC(=O)[C@H](CC(C)C)NC(=O)[C@@H](O)[C@H](N)Cc6ccccc6)nn5)CC4)cn3)nc2n(C2CCCC2)c1=O`, the outcome in [1], in experiment [2] and in experiment [3] was inactive.
As for `CC(=O)c1c(C)c2cnc(Nc3ccc(N4CCN(Cc5cn(CCOCCOCCNC(=O)[C@H](CC(C)C)NC(=O)[C@@H](O)[C@H](N)Cc6ccccc6)nn5)CC4)cn3)nc2n(C2CCCC2)c1=O`, the outcome in [1], in experiment [2] and in [3] was inactive.
Consider `CN(C)C(=O)c1cc2cnc(Nc3ccc(N4CCN(Cc5cn(CCOCCNc6cccc7c6C(=O)N(C6CCC(=O)NC6=O)C7=O)nn5)CC4)cn3)nc2n1C1CCCC1` (centres undefined), for which the outcome in experiment [7] was inactive.
As to `CC(=O)c1c(C)c2cnc(Nc3ccc(N4CCN(Cc5cn(CCOCCOCCNC(=O)CCC(=O)N[C@H](C(=O)N6C[C@H](O)C[C@H]6C(=O)NCc6ccc(-c7scnc7C)cc6)C(C)(C)C)nn5)CC4)cn3)nc2n(C2CCCC2)c1=O`, the outcome in experiment [4], in experiment [5] and in experiment [6] was inactive.
On to `CC(=O)c1c(C)c2cnc(Nc3ccc(N4CCN(Cc5cn(CCCCC#Cc6cccc7c6C(=O)N(C6CCC(=O)NC6=O)C7=O)nn5)CC4)cn3)nc2n(C2CCCC2)c1=O` (centres undefined), for which the half-maximal degradation concentration (DC50) in [7] was 81.6 nM; in experiment [11], above 100 nM.
With `COc1ccc(C2=N[C@H](c3ccc(Cl)cc3)[C@H](c3ccc(Cl)cc3)N2C(=O)N2CCN(CC(=O)NCCOCCOCCn3cc(CN4CCN(c5ccc(Nc6ncc7c(C)c(C(C)=O)c(=O)n(C8CCCC8)c7n6)nc5)CC4)nn3)CC2)c(OC(C)C)c1`, the outcome in [8], in [9] and in [10] was inactive.
Regarding `CC(=O)c1c(C)c2cnc(Nc3ccc(N4CCN(CCOCCOCCNc5cccc6c5C(=O)N(C5CCC(=O)NC5=O)C6=O)CC4)cn3)nc2n(C2CCCC2)c1=O` (centres undefined), the DC50 was 1.6 nM in experiment [7] and above 50 nM in experiment [11].
With `Cc1nc2c(F)cc(-c3nc(Nc4ccc(CN5CCN(Cc6cn(CCOCCOCCOCCOCCNc7cccc8c7C(=O)N(C7CCC(=O)NC7=O)C8=O)nn6)CC5)cn4)ncc3F)cc2n1C(C)C` (centres undefined), the figures for the DC50 in experiment [7] and in experiment [11] were 146 nM and above 500 nM, respectively.
On to `Cc1nc2c(F)cc(-c3nc(Nc4ccc(CN5CCN(Cc6cn(CCOCCOCCNc7cccc8c7C(=O)N(C7CCC(=O)NC7=O)C8=O)nn6)CC5)cn4)ncc3F)cc2n1C(C)C` (centres undefined), for which the DC50 was 130 nM in [7] and above 500 nM in experiment [11].
On to `COc1ccc(C2=N[C@H](c3ccc(Cl)cc3)[C@H](c3ccc(Cl)cc3)N2C(=O)N2CCN(CC(=O)NCCOCCOCCOCCn3cc(CN4CCN(c5ccc(Nc6ncc7c(C)c(C(C)=O)c(=O)n(C8CCCC8)c7n6)nc5)CC4)nn3)C(=O)C2)c(OC(C)C)c1`, for which the outcome in [8], in [9] and in [10] was inactive.
With `Cc1nc2c(F)cc(-c3nc(Nc4ccc(CN5CCN(Cc6cn(CCOCCNc7cccc8c7C(=O)N(C7CCC(=O)NC7=O)C8=O)nn6)CC5)cn4)ncc3F)cc2n1C(C)C` (centres undefined), the figures for the DC50 in [7] and in [11] were 8.6 nM and above 500 nM, respectively.
In the same order, the values of `CC(=O)c1c(C)c2cnc(Nc3ccc(N4CCN(CC(=O)NCCOCCNc5cccc6c5C(=O)N(C5CCC(=O)NC5=O)C6=O)CC4)cn3)nc2n(C2CCCC2)c1=O` (centres undefined) are 1.1 nM and above 100 nM.
